Data set [1] deals with T1, Glutamate receptor ionotropic, NMDA 2B (Homo sapiens, UniProt Q05586+Q13224). The experiment in a line: Binding affinity to NMDA NR2B receptor.
In data set [2] the target is T1, Glutamate receptor ionotropic, NMDA 2B. The data set is described as follows: Antagonist activity at NMDA NR2B receptor assessed as calcium flux. Type of data set: functional.
A short description of data set [3]: Clearance in rat at 2 mg/kg, iv and 10 mg/kg, po. In kind it is ADME, organism-based. The settings on record: in vivo. The method, boiled down: (§1)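 Rats were dosed 2 mg/kg iv and 10 mg/kg po in separate arms. Plasma Cmax, plasma half-life, clearance and oral bioavailability were derived from these two dosings.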
A short description of data set [4]: Cmax in rat at 2 mg/kg, iv and 10 mg/kg, po. Type of data set: ADME, organism-based. Conditions: in vivo. The method, boiled down:
as §1

A further data set deals with Rattus norvegicus. The experiment in a line: Reduction in hyperalgesic response in po dosed carrageenan-induced hyperalgesia rat model. In kind it is functional. The method, boiled down:
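Carrageenan was used to induce hyperalgesia in rats, and test compound was given orally. Behavioral responses to noxious stimuli were scored, and the hyperalgesic response was expressed as % reduction versus control. ED50 was derived from oral dosing.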

A short description of data set [5]: Half life in rat at 2 mg/kg, iv and 10 mg/kg, po. The settings on record: in vivo. Type of data set: ADME, organism-based. The method, boiled down: as §1
Data set [6] can be described thus: Oral bioavailability in rat at 10 mg/kg. In kind it is ADME, organism-based. The settings on record: in vivo. The method, boiled down: as §1

T1 sequence (Q13224 whole entry, one chain of several): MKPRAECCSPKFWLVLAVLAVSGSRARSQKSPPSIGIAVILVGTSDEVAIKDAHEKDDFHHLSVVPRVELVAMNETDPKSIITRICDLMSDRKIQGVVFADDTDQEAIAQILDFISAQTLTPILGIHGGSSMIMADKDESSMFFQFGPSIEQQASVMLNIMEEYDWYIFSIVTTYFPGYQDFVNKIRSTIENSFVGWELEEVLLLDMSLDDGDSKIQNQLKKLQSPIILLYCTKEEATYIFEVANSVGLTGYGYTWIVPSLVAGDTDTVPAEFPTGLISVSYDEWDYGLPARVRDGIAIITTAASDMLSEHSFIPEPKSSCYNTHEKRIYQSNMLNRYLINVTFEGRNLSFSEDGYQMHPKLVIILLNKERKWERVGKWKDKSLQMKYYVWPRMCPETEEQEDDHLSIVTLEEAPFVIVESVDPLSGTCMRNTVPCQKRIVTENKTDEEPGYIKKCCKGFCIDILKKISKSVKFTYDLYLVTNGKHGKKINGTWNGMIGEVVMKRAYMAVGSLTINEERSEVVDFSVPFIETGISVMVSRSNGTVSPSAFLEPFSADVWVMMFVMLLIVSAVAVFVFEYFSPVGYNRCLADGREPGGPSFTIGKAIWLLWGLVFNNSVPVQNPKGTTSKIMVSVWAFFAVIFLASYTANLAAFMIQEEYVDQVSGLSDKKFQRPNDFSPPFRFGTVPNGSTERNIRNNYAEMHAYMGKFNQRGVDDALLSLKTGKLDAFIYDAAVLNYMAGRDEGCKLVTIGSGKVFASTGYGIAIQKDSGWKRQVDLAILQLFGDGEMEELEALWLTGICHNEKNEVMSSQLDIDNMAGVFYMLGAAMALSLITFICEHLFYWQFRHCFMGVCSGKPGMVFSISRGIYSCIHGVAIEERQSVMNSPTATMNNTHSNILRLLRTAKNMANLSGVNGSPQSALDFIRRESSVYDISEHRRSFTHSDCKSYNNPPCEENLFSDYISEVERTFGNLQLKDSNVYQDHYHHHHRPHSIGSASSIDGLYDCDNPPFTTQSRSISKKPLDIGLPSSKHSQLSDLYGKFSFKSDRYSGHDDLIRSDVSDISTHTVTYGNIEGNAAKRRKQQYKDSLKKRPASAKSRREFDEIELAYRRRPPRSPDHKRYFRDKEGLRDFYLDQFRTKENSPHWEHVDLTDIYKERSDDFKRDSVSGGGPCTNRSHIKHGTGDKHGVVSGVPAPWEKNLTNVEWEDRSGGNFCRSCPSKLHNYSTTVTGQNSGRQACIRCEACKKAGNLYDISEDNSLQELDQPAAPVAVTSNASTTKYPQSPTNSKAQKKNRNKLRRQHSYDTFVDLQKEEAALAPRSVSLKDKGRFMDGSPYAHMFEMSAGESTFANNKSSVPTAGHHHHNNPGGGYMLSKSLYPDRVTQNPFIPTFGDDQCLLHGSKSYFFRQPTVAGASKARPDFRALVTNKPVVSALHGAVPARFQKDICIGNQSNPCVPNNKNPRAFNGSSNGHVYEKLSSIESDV

In the case of `FC(F)(F)Oc1ccc(C2=NC(c3cc(Cl)cc(Cl)c3)CN2)cc1Cl` (configuration not stated), the affinity in data set [1], expressed as Ki, was 0.223 µM. The IC50 – broadly, the concentration that inhibits the measured activity by half – in data set [2] turned out to be 3.67 µM.
In the same order, the values of `FC(F)(F)Oc1ccc(C2=NCC(c3ccccc3C(F)(F)F)N2)cc1Cl` (configuration not stated) are 0.353 µM and 1.27 µM.
For `FC(F)(F)Oc1ccc(C2=NCC(c3ccccc3OC(F)(F)F)N2)cc1Cl` (configuration not stated), in that order: 0.505 µM and 3.48 µM.
In data set [3], `COc1ccccc1CN1Cc2cc(OC(F)(F)F)ccc2C1=N` returned a clearance of 3.96 L/h/kg. For the same compound, the inhibition constant Ki (in general, the equilibrium dissociation constant of an inhibitor or competing ligand from its target) in data set [1] came out at 0.0036 µM. In data set [4], the peak level (Cmax) was 0.215 µM. In addition, it took a dose of 20 mg/kg to reach the 50% effect level in the data set with Rattus norvegicus (ED50). In addition, the half-life (in general, how long it takes for the measured level to halve) in data set [5] is 2 h. Besides, the IC50 in data set [2] came out at 0.0059 µM. Besides, the bioavailability (usually dose-corrected exposure relative to a reference, in per cent) in data set [6] came out at 5%.
In data set [1], `OC1CN=C(c2ccc(OC(F)(F)F)cc2)NC1c1ccccc1` (configuration not stated) registered an inhibition constant (Ki) of 7.35 µM.
Turning to `FC(F)(F)Oc1ccc(C2=NC(c3cccc(Cl)c3)CN2)cc1` (configuration not stated), in data set [1], the Ki is 0.296 µM. Moreover, the half-inhibitory concentration (IC50) in data set [2] came to 1.98 µM.
For `N=C1c2ccc(OC(F)(F)F)cc2CN1Cc1cccc(Cl)c1`, in that order: 0.008 µM and 0.049 µM.
For the compound `FC(F)(F)Oc1ccc(C2=NCCCC(c3ccccc3)N2)cc1` (configuration not stated), in data set [1], the Ki was determined as 4.2 µM.
In the case of `N=C1c2ccc(OC(F)(F)F)cc2CN1Cc1cccc2ccoc12`, in data set [1], the Ki was determined as 0.0022 µM. Also, in data set [2], the IC50 is 0.012 µM.
In the same order, the values of `COc1ccccc1C1CN=C(c2ccc(OC(F)(F)F)c(Cl)c2)N1` (configuration not stated) are 0.075 µM and 0.108 µM.
For `FC(F)(F)Oc1ccc(C2=NC(c3cccc(Cl)c3)CN2)cc1Cl` (configuration not stated), in data set [1], the Ki was found to be 0.066 µM. The IC50 in data set [2] is 0.266 µM.
For `Cc1cc(C)cc(CN2Cc3cc(OC(F)(F)F)ccc3C2=N)c1`, in that order: 0.002 µM and 0.039 µM.

The values are drawn from ChEMBL document CHEMBL1139975, “Cyclic benzamidines as orally efficacious NR2B-selective NMDA receptor antagonists” (Bioorg Med Chem Lett, 2007).
